Measured values: ChEMBL document CHEMBL1165941, “Design and synthesis of 2,4-disubstituted polyhydroquinolines as prospective antihyperglycemic and lipid modulating agents” (Bioorg Med Chem, 2010)
Calls of active or inactive are those of the source. The rule behind the calls is not given here.

Columns and labels:
[1] = biological target: T1, Tyrosine-protein phosphatase non-receptor type 1 (Homo sapiens) (UniProt P18031); assay: Inhibition of PTP1B assessed as p-nitrophenolate ion production at 100 uM pretreated for 10 mins measured after 30 mins
T1 sequence (whole entry): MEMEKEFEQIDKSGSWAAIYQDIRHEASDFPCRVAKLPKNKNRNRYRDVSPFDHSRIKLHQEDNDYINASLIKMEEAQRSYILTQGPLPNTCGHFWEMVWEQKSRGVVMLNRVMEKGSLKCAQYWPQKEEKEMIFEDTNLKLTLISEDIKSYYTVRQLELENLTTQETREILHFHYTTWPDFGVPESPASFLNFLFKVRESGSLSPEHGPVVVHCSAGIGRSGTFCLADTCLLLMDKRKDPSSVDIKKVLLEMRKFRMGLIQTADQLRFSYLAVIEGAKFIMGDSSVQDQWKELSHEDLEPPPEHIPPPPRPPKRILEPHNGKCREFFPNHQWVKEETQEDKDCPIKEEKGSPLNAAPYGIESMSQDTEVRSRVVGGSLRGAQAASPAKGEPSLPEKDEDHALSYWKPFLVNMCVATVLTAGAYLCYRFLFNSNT
Outline: (§1)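 PTP1B was preincubated 10 min with compound, with and without 0.01% Triton X-100. Substrate was 10 mM pNPP in 50 mM HEPES pH 7.0 with 1 mM DTT and 2 mM EDTA. After 30 min at 37 °C the reaction was stopped with 0.1 N NaOH and A410 was read. Product was calculated with ε 1.78×10⁴ M⁻¹cm⁻¹. Sodium orthovanadate served as standard. IC50 came from dose–response curves.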

Rattus norvegicus [2] = assay: Antidyslipidemic activity in Charles Foster rat assessed as reduction of Triton WR-1339-induced increase of blood phospholipid level at 100 mg/kg, po after 18 hrs; type: functional; parameters: scale not given: the % may be the effect or the level left
Outline: (§2)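 Hyperlipidemia induced by Triton WR-1339, 400 mg/kg ip, in adult male Charles Foster rats (200–225 g), five per group. Compounds were macerated in 0.2% w/v gum acacia, suspended in water and given 100 mg/kg po together with triton. Plasma was obtained by centrifugation at 2500g, 4 °C, 10 min and diluted 1:3 in saline. TC, PL and TG were measured by enzymatic methods.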

[3] = biological target: Dipeptidyl peptidase 4 (Homo sapiens) (UniProt P27487); assay: Inhibition of DPP4 at 100 uM after 15 mins by spectrofluorimeter
Outline: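 DPP-IV activity was measured at 37 °C as Gly-Pro-AMC (30 µM) cleavage in Tris–HCl pH 7.4 with test compound. Fluorescence was read at excitation 355 nm and emission 460 nm. The initial rate was taken over the first 15 min.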

Rattus norvegicus [4] = assay: Antidyslipidemic activity in Charles Foster rat assessed as reduction of Triton WR-1339-induced increase of blood total cholesterol level at 100 mg/kg, po after 18 hrs; type: functional; parameters: scale not given: the % may be the effect or the level left; outline: as §2
Rattus norvegicus [5] = assay: Antihyperglycemic activity in Sprague-Dawley albino rat streptozotocin-induced beta-cell damaged diabetic model assessed as decrease of blood glucose level at 100 mg/kg, po administered 30 mins before glucose challenge measured after 5 hrs by glucometer; type: functional; parameters: scale not given: the % may be the effect or the level left
Outline: (§3)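 Rats were made diabetic with streptozotocin 60 mg/kg ip in 100 mM citrate pH 4.5 after an overnight fast. Animals with glucose 144–270 mg/dl at 48 h were used, 5–6 per group. Compounds were given 100 mg/kg orally in 1.0% gum acacia. Sucrose 2.5 g/kg followed 30 min later. Glucose was read by glucostrips up to 300 min and at 24 h. Non-responders were excluded. Percent activity came from AUC versus control.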

[6] = biological target: T2, Glucose-6-phosphatase catalytic subunit 1 (Homo sapiens) (UniProt P35575); assay: Inhibition of glucose-6-phosphatase assessed as inositol phosphate release at 100 uM after 30 mins; details: in the assay text read “inorganic phosphate” for “inositol phosphate”
T2 sequence (whole entry): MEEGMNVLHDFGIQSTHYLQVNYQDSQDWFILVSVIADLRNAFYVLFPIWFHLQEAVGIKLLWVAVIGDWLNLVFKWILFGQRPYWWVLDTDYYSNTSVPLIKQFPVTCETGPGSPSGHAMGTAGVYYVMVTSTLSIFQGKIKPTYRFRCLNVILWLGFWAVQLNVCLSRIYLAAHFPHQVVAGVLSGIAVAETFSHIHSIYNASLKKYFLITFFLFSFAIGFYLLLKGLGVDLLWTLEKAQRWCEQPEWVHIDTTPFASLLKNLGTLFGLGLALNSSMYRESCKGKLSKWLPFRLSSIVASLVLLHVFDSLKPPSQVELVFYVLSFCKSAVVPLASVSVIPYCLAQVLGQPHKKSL
Outline: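 Glucose-6-phosphatase was assayed in 0.3 M citrate pH 6.0 with 28 mM EDTA, 14 mM NaF, 200 mM glucose-6-phosphate and enzyme protein. After 30 min at 37 °C the reaction was stopped with 10% TCA. Activity was expressed as µmol Pi released per min per mg protein.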

Rattus norvegicus [7] = assay: Antihyperglycemic activity in Charles Foster-Wistar albino rat sucrose loaded model assessed as decrease of blood glucose level at 100 mg/kg, po administered 30 mins before glucose challenge measured up to 120 mins by glucometer; type: functional; parameters: scale not given: the % may be the effect or the level left; details: in the assay text read “Sprague-Dawley” for “Charles Foster-Wistar”
Outline: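 Sprague–Dawley male rats with blood glucose 60–80 mg/dl, 5–6 per group, received 100 mg/kg orally as a suspension in 1.0% gum acacia; controls received vehicle. Sucrose 10.0 g/kg was given orally 30 min later. Glucose was read by glucometer at 30, 60, 90 and 120 min. Food was withheld. Percent activity came from AUC versus control.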

Rattus norvegicus [8] = assay: Antihyperglycemic activity in Sprague-Dawley albino rat streptozotocin-induced beta-cell damaged diabetic model assessed as decrease of blood glucose level at 100 mg/kg, po administered 30 mins before glucose challenge measured after 24 hrs by glucometer; type: functional; parameters: scale not given: the % may be the effect or the level left; outline: as §3
[9] = Inhibition of alpha-glucosidase at 100 uM after 3 mins
Outline: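 α-Glucosidase (0.1 mg/mL, purified) was assayed in 67 mM sodium phosphate pH 6.8 with 1.0 mg/mL glutathione. The reaction was started with 3.0 mg/mL pNPG and followed at 405 nm every 30 s for 3 min.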

[10] = Inhibition of glycogen phosphorylase assessed as […] phosphate release at 100 uM after 30 mins
Outline: (§4)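 Glycogen phosphorylase was incubated with glycogen, glucose-1-phosphate, NaF and 5′-AMP for 30 min at 37 °C. The reaction was stopped with 10% TCA and 0.1 M sodium acetate. Samples were held overnight at 4 °C, then released Pi was measured.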

Rattus norvegicus [11] = assay: Antidyslipidemic activity in Charles Foster rat assessed as reduction of Triton WR-1339-induced increase of blood triglyceride level at 100 mg/kg, po after 18 hrs; type: functional; parameters: scale not given: the % may be the effect or the level left; outline: as §2
Mus musculus [12] = species: Mus musculus; assay: Antihyperglycemic activity in C57BL/KsBom-db db/db mouse assessed as decrease in blood glucose AUC level measured on day 5 by oral glucose tolerance test (reference value: 30730 +/- 3687 %); type: functional; parameters: scale not given: the % may be the effect or the level left
Rattus norvegicus [13] = assay: Antihyperglycemic activity in po dosed Sprague-Dawley albino rat streptozotocin-induced beta-cell damaged diabetic model assessed as decrease of blood glucose level […] measured after 24 hrs by glucometer; type: functional
Mus musculus [14] = species: Mus musculus; assay: Antihyperglycemic activity in C57BL/KsBom-db db/db mouse assessed as decrease in blood glucose AUC level measured on day 10 by oral glucose tolerance test (reference value: 32480 +/- 5098 %); type: functional; parameters: scale not given: the % may be the effect or the level left
[15] = Inhibition of glycogen phosphorylase assessed as inositol phosphate release after 30 mins; outline: as §4
[16] = biological target: T3, Tyrosine-protein phosphatase non-receptor type 1 (Homo sapiens, UniProt P18031); assay: Inhibition of PTP1B assessed as p-nitrophenolate ion production pretreated for 10 mins measured after 30 mins; outline: as §1
T3 sequence (P18031 whole entry): T1 sequence (whole entry)

Chain of Dipeptidyl peptidase 4 (Homo sapiens) (P27487 whole entry, looked up): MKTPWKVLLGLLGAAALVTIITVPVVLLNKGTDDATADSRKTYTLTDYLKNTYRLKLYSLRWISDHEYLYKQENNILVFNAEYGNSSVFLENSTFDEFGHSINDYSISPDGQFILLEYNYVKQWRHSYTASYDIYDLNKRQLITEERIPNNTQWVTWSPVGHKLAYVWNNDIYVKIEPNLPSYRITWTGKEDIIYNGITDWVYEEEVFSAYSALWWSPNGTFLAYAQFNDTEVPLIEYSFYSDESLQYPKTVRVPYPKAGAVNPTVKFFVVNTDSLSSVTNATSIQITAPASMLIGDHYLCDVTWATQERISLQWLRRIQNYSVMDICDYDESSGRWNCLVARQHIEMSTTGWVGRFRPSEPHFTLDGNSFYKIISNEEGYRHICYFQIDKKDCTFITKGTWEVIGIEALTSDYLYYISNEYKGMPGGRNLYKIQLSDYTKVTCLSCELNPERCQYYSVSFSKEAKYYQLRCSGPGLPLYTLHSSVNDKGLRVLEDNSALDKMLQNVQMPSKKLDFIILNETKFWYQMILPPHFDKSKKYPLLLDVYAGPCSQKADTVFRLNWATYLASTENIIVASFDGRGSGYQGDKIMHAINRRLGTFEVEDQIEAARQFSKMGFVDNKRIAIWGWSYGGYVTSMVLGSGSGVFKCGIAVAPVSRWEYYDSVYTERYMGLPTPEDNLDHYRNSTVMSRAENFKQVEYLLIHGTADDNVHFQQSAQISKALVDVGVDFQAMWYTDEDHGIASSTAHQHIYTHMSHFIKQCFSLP

| inhibition [1] [%] | inhibition [3] | inhibition [6] | inhibition [9] | inhibition [10] | IC50 [15] [µM] | IC50 [16] [µM] | SMILES | Activity (Rattus norvegicus [2]) [%] | Activity (Rattus norvegicus [4]) [%] | Activity (Rattus norvegicus [5]) [%] | Activity (Rattus norvegicus [7]) [%] | Activity (Rattus norvegicus [8]) [%] | Activity (Rattus norvegicus [11]) [%] | Activity (Mus musculus [12]) [%] | ED50 (Rattus norvegicus [13]) [mg/kg] | Activity (Mus musculus [14]) [%] |
| --- | --- | --- | --- | --- | --- | --- | --- | --- | --- | --- | --- | --- | --- | --- | --- | --- |
| 41.8 | 12% | inactive | 34.3% | inactive | – | – | CC1(C)CC(=O)C2=C(C1)NC(c1ccccc1)=CC2c1ccccc1 (stereo not drawn) | -19.23 | -17.89 | 17.3 | 24.9 | 13.3 | -16.45 | – | – | – |
| – | – | – | – | – | – | – | Cc1ccc(C)c(OCCCC(C)(C)C(=O)O)c1 [GEMFIBROZIL] | -39.43 | -37.56 | – | – | – | -36.21 | – | – | – |
| 35.4 | 5.7% | inactive | 11.2% | 78.3% | 5.9 | – | COc1ccc(C2C=C(C(=O)O)NC3=C2C(=O)CC(C)(C)C3)cc1 (stereo not drawn) | -21.82 | -24.63 | 29.7 | 42.7 | 33.2 | -19.34 | -17.9 | 48.6 | -39.6 |
| 88.2 | inactive | 7.38% | inactive | 14.6% | – | 2.9 | CC1(C)CC(=O)C2=C(C1)NC(c1ccccc1)=CC2c1ccc(F)cc1 (stereo not drawn) | -18.83 | -22.45 | 29.9 | 41.3 | 32.3 | -26.34 | -13.2 | 47.3 | -32.6 |
| 70.3 | inactive | 21.9% | inactive | 17.4% | – | 12.6 | O=C1CCCC2=C1C(c1ccc(F)cc1)C=C(c1ccccc1)N2 (stereo not drawn) | – | – | 19.6 | 34.5 | 24.1 | – | – | – | – |
| 25.4 | inactive | inactive | inactive | 63.4% | 9.7 | – | CC1(C)CC(=O)C2=C(C1)NC(C(=O)O)=CC2c1ccc(Cl)cc1 (stereo not drawn) | -15.38 | -17.45 | 16.6 | 13.7 | 12.2 | -11.97 | – | – | – |
| 84.9 | inactive | 7.16% | 12.1% | 5.89% | – | 6.3 | CC1(C)CC(=O)C2=C(C1)NC(c1ccccc1)=CC2c1ccc(Cl)cc1 (stereo not drawn) | -22.47 | -25.56 | 18.9 | 23.5 | 16.4 | -19.32 | – | – | – |
| 24.7 | inactive | 8.21% | 27.9% | 19.3% | – | – | O=C1CCCC2=C1C(c1ccc(Cl)cc1)C=C(c1ccccc1)N2 (stereo not drawn) | -5.9 | -6.7 | 12.9 | 24.7 | 16.9 | -7.89 | – | – | – |
| 5.3 | inactive | inactive | inactive | 14.9% | – | – | CCOC(=O)C1(O)CC(c2ccc(F)cc2)C2=C(CC(C)(C)CC2=O)O1 (stereo not drawn) | -17.2 | -10.3 | – | 15.3 | – | -8.2 | – | – | – |
| 28.9 | 14.6% | 17.1% | 4.6% | 77.3% | 6.1 | – | CC1(C)CC(=O)C2=C(C1)NC(C(=O)O)=CC2c1ccccc1 (stereo not drawn) | -7.89 | -8.99 | 18.3 | 28.9 | 16.7 | -13.86 | – | – | – |
| 12.3 | inactive | inactive | inactive | 81.3% | 5.3 | – | CC1(C)CC(=O)C2=C(C1)NC(C(=O)O)=CC2c1ccc(Br)cc1 (stereo not drawn) | – | – | 17.8 | 31.7 | 13.6 | – | – | – | – |
